Measured values gathered from unrelated publications.
Each line is one published result; the experiments were not run side by side.
Observed: cell growth or viability

| SMILES | cell line | assay | conditions | IC50 [µM] |
| --- | --- | --- | --- | --- |
| O=[N+]([O-])c1cc(I)c(O)c(C=NNc2ccccc2)c1 | HEK-293T | MTT | 24 h | 17 |
| COc1cccc2c1C(=O)c1c(O)c3c(c(O)c1C2=O)C[C@@](O)(C(=O)CO)C[C@@H]3O[C@H]1C[C@H](N)[C@H](O)[C@H](C)O1 | Ramos | – | 96 h | 0.0117 |
| COc1cccc2c1C(=O)c1c(O)c3c(c(O)c1C2=O)C[C@@](O)(C(=O)CO)C[C@@H]3O[C@H]1C[C@H](N)[C@H](O)[C@H](C)O1 | HEK-293T | MTT | 24 h | 1.39 |
| c1ccc(-c2noc(-c3nn(Cc4ccc5ccccc5c4)c4ccccc34)n2)cc1 | HepG2 | – | 48 h | 115 |
| O=[N+]([O-])c1cc(Br)c(O)c(C=NNc2ccc(C(F)(F)F)cc2)c1 | HEK-293T | MTT | 24 h | 18 |
| O=C(Nc1ccc(Cl)cc1)Nc1cccc(-c2cn(Cc3cccc(Cl)c3)nn2)c1 | Huh-7 | CCK-8 | 72 h | 15.1 |
| COc1ccc(NC(=O)Nc2cccc(-c3cn(Cc4ccc(Br)cc4)nn3)c2)cc1 | Huh-7 | CCK-8 | 72 h | 15.9 |
| CN1CCN(c2ccc(Nc3c4ccccc4nc4ccccc34)cc2)CC1 | THLE3 | imaging | 72 h | 8.63 |
| Cc1nc(Nc2ncc(C(=O)Nc3c(C)cccc3Cl)s2)cc(N2CC[C@H](O)C2)n1 | Ramos | ATP luminescence | 72 h | > 10 |
| COc1ccc(NC(=O)Nc2ccc(-c3cn(Cc4ccc(Cl)cc4)nn3)cc2)cc1 | Huh-7 | CCK-8 | 72 h | > 50 |
| COC(=O)c1ccc2c(c1)NC(=O)/C2=C(\Nc1ccc(N(C)C(=O)CN2CCN(C)CC2)cc1)c1ccccc1 | HEK-293T | MTT | 24 h | 0.8 |
| COc1ccc(NC(=O)NCc2cn(Cc3ccc(Cl)cc3)nn2)cc1 | Huh-7 | CCK-8 | 72 h | > 50 |
| O=C(Nc1ccc(Cl)cc1)Nc1cccc(-c2cn(Cc3ccc(Cl)cc3)nn2)c1 | Huh-7 | CCK-8 | 72 h | 13 |
| O=C(Nc1ccc(Cl)cc1)Nc1cccc(-c2cn(Cc3cccc(Br)c3)nn2)c1 | Huh-7 | CCK-8 | 72 h | 32.3 |
| COc1cccc2c1C(=O)c1c(O)c3c(c(O)c1C2=O)C[C@@](O)(C(=O)CO)C[C@@H]3O[C@H]1C[C@H](N)[C@H](O)[C@H](C)O1 | Huh-7 | ATP luminescence | 72 h | 0.6 |
| O=[N+]([O-])c1cc(I)c(O)c(C=NNc2ccc(C(F)(F)F)cc2)c1 | HEK-293T | MTT | 24 h | 8.11 |
| COc1ccc(NC(=O)Nc2ccc(-c3cn(Cc4ccc(Br)cc4)nn3)cc2)cc1 | Huh-7 | CCK-8 | 72 h | > 50 |
